pIC50: −log10 of the molar value. Active and inactive are the calls of the source.
Legend:
[1] = molecular target: Nitric oxide synthase, inducible (Homo sapiens, UniProt P35228); test: Inhibition of cytokine-induced iNOS expressed in human A172 cells assessed as inhibition of NO formation; format: cell-based, A 172
[2] = Inhibition of vaccinia virus system-induced human NOS expressed in BSC1 cells; format: cell-based; details: bsc-1
BSC-1 [3] = test: Selectivity ratio, IC50 for bcNOS/IC50 for iNOS using vaccinia virus-induced system in BSC1 cells; format: cell-based; details: Homo sapiens
Method in brief: (§1)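 For each compound, the IC50 against bcNOS (b/i) or ecNOS (e/i) is divided by the iNOS IC50 from the same BSC-1 vaccinia system.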

[4] = molecular target: Nitric oxide synthase, inducible (Rattus norvegicus) (UniProt Q06518); test: Activity against rat cerebellum iNOS upto 1 uM
BSC-1 [5] = test: Selectivity ratio, IC50 for ecNOS/IC50 for iNOS using vaccinia virus-induced system in BSC1 cells; format: cell-based; details: Homo sapiens; method in brief: as §1
Sf9 [6] = test: Selectivity ratio, IC50 for ecNOS/IC50 for iNOS using tetracycline-induced system in SF9 cells; format: cell-based; details: Homo sapiens
Method in brief: (§2)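 SF9 cells carrying a tetracycline-induced system expressing one NOS isoform (iNOS, ecNOS or bcNOS); cellular NO formation inhibition measured, compounds up to 10 µM.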

Sf9 [7] = test: Selectivity ratio, IC50 for bcNOS/IC50 for iNOS using tetracycline-induced system in SF9 cells; format: cell-based; details: Homo sapiens; method in brief: as §2
[8] = Inhibition of tetracycline system-induced human NOS expressed in SF9 cells; method in brief: as §2
[9] = Bioavailability in dog at 3 mg/kg, po; format: ADME, organism-based, Canis lupus familiaris; details: in vivo
[10] = Clearance in dog at 3 mg/kg; format: ADME, organism-based, Canis lupus familiaris; design: dose 3 mg/kg; details: in vivo
[11] = Bioavailability in po and iv dosed rat 10 mg/kg, po; format: ADME, organism-based; details: in vivo
[12] = Half life in rat at 10 mg/kg, iv; format: ADME, organism-based; design: dose 10 mg/kg, route intravenous; details: in vivo
Rattus norvegicus = test: Amelioration of adjuvant-induced arthritis in sc dosed Lewis rat; format: functional, organism-based
Method in brief: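 Adult male Lewis rats immunized intradermally at the proximal tail with Mycobacterium butyricum in incomplete Freund's adjuvant (10 mg/mL, 0.1 mL). Starting the next day, dosed subcutaneously at 3, 10 or 30 mg/kg or vehicle twice daily (12 h apart); naive group untreated; 10 rats per group. Weighed and clinically scored (0-4 per limb) 3 times weekly; radiological scoring; sacrifice at day 34-35.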

[13] = Half life in dog at 3 mg/kg, iv; format: ADME, organism-based, Canis lupus familiaris; design: dose 3 mg/kg, route intravenous; details: in vivo

Chain of Nitric oxide synthase, inducible (Rattus norvegicus) (Q06518 whole entry): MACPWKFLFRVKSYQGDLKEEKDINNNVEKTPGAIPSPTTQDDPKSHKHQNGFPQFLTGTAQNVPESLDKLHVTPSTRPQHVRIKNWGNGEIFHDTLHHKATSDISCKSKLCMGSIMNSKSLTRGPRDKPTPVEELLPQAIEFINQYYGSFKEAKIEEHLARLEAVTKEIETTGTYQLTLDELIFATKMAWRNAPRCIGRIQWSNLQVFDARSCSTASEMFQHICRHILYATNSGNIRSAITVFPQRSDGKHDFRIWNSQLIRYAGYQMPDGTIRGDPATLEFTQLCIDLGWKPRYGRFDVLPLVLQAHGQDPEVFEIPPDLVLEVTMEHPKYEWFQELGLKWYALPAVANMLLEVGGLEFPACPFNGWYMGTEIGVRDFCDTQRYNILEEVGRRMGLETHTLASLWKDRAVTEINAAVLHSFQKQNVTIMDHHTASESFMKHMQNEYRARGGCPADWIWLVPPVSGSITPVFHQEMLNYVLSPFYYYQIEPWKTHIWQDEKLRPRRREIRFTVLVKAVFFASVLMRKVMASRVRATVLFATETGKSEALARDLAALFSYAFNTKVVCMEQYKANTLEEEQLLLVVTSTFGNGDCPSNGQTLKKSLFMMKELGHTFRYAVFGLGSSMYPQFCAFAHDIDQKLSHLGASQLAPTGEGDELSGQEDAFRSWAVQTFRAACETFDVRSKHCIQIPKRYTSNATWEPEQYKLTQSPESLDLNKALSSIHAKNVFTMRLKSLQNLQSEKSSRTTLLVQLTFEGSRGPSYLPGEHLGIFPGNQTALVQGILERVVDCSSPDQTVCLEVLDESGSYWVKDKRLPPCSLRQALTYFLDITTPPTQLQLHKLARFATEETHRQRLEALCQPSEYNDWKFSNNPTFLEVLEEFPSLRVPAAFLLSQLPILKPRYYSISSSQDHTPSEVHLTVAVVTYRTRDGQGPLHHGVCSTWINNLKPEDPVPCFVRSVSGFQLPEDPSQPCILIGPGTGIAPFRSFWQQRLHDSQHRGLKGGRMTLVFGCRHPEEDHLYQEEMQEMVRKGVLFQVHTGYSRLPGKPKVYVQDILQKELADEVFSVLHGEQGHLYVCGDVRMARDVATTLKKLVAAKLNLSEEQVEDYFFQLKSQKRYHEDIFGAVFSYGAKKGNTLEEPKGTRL
Chain of Nitric oxide synthase, inducible (P35228 whole entry): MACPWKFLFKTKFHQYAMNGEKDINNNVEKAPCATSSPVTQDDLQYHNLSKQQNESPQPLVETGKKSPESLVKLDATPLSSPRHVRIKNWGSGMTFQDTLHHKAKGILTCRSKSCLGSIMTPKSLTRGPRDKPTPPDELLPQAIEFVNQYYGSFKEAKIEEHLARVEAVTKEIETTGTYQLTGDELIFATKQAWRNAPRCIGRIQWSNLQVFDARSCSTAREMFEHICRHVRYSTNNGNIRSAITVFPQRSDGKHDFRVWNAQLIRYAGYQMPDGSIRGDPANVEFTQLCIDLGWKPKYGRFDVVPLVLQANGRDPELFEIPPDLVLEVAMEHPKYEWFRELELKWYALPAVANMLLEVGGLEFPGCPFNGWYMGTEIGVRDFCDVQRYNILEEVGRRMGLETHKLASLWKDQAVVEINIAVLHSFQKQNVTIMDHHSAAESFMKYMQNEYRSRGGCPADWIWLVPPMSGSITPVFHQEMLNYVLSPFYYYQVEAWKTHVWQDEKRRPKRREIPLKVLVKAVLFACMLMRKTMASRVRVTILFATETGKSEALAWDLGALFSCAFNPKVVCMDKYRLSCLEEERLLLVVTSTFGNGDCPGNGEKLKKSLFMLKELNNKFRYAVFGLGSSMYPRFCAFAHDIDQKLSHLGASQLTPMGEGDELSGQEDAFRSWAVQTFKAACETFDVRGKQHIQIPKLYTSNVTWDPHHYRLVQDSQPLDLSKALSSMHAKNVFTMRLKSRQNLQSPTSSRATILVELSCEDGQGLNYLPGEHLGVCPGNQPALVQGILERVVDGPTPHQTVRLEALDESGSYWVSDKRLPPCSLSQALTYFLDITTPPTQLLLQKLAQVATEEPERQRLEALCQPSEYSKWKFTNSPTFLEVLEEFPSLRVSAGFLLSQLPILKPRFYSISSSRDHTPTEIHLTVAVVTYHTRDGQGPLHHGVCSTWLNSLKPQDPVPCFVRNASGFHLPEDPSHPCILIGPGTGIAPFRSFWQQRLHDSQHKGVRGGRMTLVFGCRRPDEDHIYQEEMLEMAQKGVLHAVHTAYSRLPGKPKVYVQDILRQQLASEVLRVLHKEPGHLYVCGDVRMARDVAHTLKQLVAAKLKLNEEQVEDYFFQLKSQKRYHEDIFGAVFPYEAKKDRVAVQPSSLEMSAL

SMILES | pIC50 [1] | pIC50 [2] | Ratio IC50 (BSC-1 [3]) | Activity [4] | Ratio IC50 (BSC-1 [5]) | Ratio IC50 (Sf9 [6]) | Ratio IC50 (Sf9 [7]) | pIC50 [8] | bioavailability [9] [%] | clearance [10] [mL/min/kg] | bioavailability [11] [%] | half-life [12] [h] | Activity (Rattus norvegicus) | half-life [13] [h]
O=C(C[C@H]1CCCN1c1ccnc(-n2ccnc2)n1)NCc1ccc2c(c1)OCO2 | 9.55 | 8.25 | 5 | inactive | 2900 | 47 | 6 | 8.26 |  |  |  |  |  | 
CCc1cc(N2CCC[C@@H]2C(=O)NCCc2ccc3c(c2)OCO3)nc(-n2ccnc2)n1 | 9.28 | 7.60 | 67 | inactive | > 3800 | 170 | 280 | 7.80 |  |  |  |  |  | 
COC(=O)N1CCN(c2ccnc(-n3ccnc3)n2)[C@@H](CC(=O)NCc2ccc3c(c2)OCO3)C1 | 9.62 | 7.74 | 6 | inactive | 1100 | 32 | 16 | 8.00 |  |  |  |  |  | 
Cc1cc(N2CCN(C(=O)C(C)C)C(CC(=O)NCc3ccc4c(c3)OCO4)C2)nc(-n2ccnc2)n1 (stereo unspecified) | 8.72 | 7.10 | 80 | inactive | > 300 | 240 | 120 | 7.34 |  |  |  |  |  | 
Cc1cc(N2CCC[C@@H]2CC(=O)NCc2ccc3c(c2)OCO3)nc(-n2ccnc2)n1 | 9.92 | 8.23 | 8 | inactive | 1000 | 91 | 27 | 8.35 |  |  |  |  |  | 
CC(C)OC(=O)N1CCN(c2ccnc(-n3ccnc3)n2)C(CC(=O)NCc2ccc3c(c2)OCO3)C1 (stereo unspecified) | 9.00 | 7.62 | 4 | inactive | 800 |  |  |  |  |  |  |  |  | 
CNC(=O)N1CCN(c2ccnc(-n3ccnc3)n2)C(CC(=O)NCc2ccc3c(c2)OCO3)C1 (stereo unspecified) | 9.00 | 6.35 | 4 | inactive | > 250 |  |  |  |  |  |  |  |  | 
O=C(NCCc1ccc2c(c1)OCO2)[C@H]1CCCN1c1ccnc(-n2ccnc2)n1 | 9.32 | 7.60 | 19 | inactive | > 2000 | 181 | 74 | 7.96 |  |  |  |  |  | 
CCc1cc(N2CCC[C@@H]2CC(=O)NCc2ccc3c(c2)OCO3)nc(-n2ccnc2)n1 | 9.89 | 8.12 | 15 | inactive | 7800 | 65 | 18 | 8.15 |  |  |  |  |  | 
Cc1cc(N2CCN(C(=O)C(C)C)[C@H](CC(=O)NCc3ccc4c(c3)OCO4)C2)nc(-n2ccnc2)n1 | 9.12 | 6.46 | 29 | inactive | > 400 | 74 | 80 | 6.89 |  |  |  |  |  | 
Cc1cc(N2CCC[C@@H]2C(=O)NCCc2ccc3c(c2)OCO3)nc(-n2ccnc2)n1 | 9.54 | 7.70 | 62 | inactive | > 5000 | 540 | 327 | 7.85 | 71 | 4.5 | 21 | 0.7 | inactive | 2.5
COc1ccc(CCNC(=O)CC2CCCCN2c2ccnc(-n3ccnc3)n2)cc1OC (stereo unspecified) | 7.92 | 6.17 | 1 | inactive | 120 |  |  |  |  |  |  |  |  | 
Cc1cc(N2CCN(C)C(CC(=O)NCc3ccc4c(c3)OCO4)C2)nc(-n2ccnc2)n1 (stereo unspecified) | 7.92 | 6.47 | 72 | inactive | > 350 |  |  |  |  |  |  |  |  | 
O=C(CC1CN(Cc2cccc3ccccc23)CCN1c1ccnc(-n2ccnc2)n1)NCc1ccc2c(c1)OCO2 (stereo unspecified) | 7.16 | 6.92 | 7 | inactive | 40 |  |  |  |  |  |  |  |  | 
O=C(CC1CCCCN1c1cc(-c2ccccc2)nc(-n2ccnc2)n1)NCc1ccc2c(c1)OCO2 (stereo unspecified) | 7.17 | 6.35 | 4 | inactive | 36 |  |  |  |  |  |  |  |  | 
O=C(CC1CN(C(=O)COCc2ccccc2)CCN1c1ccnc(-n2ccnc2)n1)NCc1ccc2c(c1)OCO2 (stereo unspecified) | 9.30 | 7.55 | 11 | inactive | 1220 |  |  |  |  |  |  |  |  | 
O=C(CC1CN(C(=O)OCc2ccccc2)CCN1c1ccnc(-n2ccnc2)n1)NCc1ccc2c(c1)OCO2 (stereo unspecified) | 9.10 | 7.74 | 7 | inactive | 660 |  |  |  |  |  |  |  |  | 
O=C(CC1CN(S(=O)(=O)c2ccccc2)CCN1c1ccnc(-n2ccnc2)n1)NCc1ccc2c(c1)OCO2 (stereo unspecified) | 8.57 | 7.47 | 9 | inactive | 1100 |  |  |  |  |  |  |  |  | 
CS(=O)(=O)N1CCN(c2ccnc(-n3ccnc3)n2)C(CC(=O)NCc2ccc3c(c2)OCO3)C1 (stereo unspecified) | 9.15 | 7.13 | 12 | inactive | > 1000 |  |  |  |  |  |  |  |  | 
COC(=O)N1CCN(c2ccnc(-n3ccnc3)n2)C(CC(=O)NCc2ccc3c(c2)OCO3)C1 (stereo unspecified) | 9.42 | 7.62 | 5 | inactive | 1700 | 82 | 25 | 7.92 |  |  |  |  |  | 
CC(=O)N1CCN(c2cc(C)nc(-n3ccnc3)n2)CC1CC(=O)NCc1ccc2c(c1)OCO2 (stereo unspecified) | 8.07 | 6.47 | > 32 | inactive | > 320 |  |  |  |  |  |  |  |  | 
O=C(CC1CNCCN1c1ccnc(-n2ccnc2)n1)NCc1ccc2c(c1)OCO2 (stereo unspecified) | 9.26 | 7.15 | 7 | inactive | 1200 |  |  |  |  |  |  |  |  | 
O=C(CC1CCCCN1c1ccnc(-n2ccnc2)n1)NCc1ccc2c(c1)OCO2 (stereo unspecified) | 9.30 | 8.15 | 5 | inactive | 520 |  |  |  |  |  |  |  |  | 

From ChEMBL document CHEMBL1142952, “Design, synthesis, and activity of 2-imidazol-1-ylpyrimidine derived inducible nitric oxide synthase dimerization inhibitors” (J Med Chem, 2007)
